Screens (PubChem BioAssay)
A selection: hits, their analogues and other compounds. The true share with any hit is near 2%.
E-sel inducer: E-selectin induction in HUVECs, primary screen, imaging, HUVEC, immunofluorescence imaging, single point. P16581. normalized: neutral wells 0, TNF-alpha wells 100. activation, % at 7.58 µM. actives 0.37% (n = 260,000). AID 686992, 2013;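 active = mean E-selectin-positive cell signal at least 10% of the positive control, reached in at least 60% of replicates, without over 20% cell loss; inconclusive = no rule given, readout overlaps actives, possibly toxicity-flagged; inactive = the rest, including those meeting only one limit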
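Test system – human umbilical vein endothelial cells (HUVEC), E-selectin induction · Input – 3,000 HUVEC seeded per well · Buffer or medium – EGM-2, gelatin · Compound dosing – single-point compound dose · Detection – immunofluorescence imaging · Measure – percent E-selectin-positive cells · Controls – TNF-alpha high, DMSO low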
S100A4 inh HTS: inhibitors of S100A4-myosin IIA peptide binding, primary screen, biochemical, fluorescence polarization, TAMRA-MyoIIA peptide | Protein S100-A4 (Homo sapiens), P26447 | inhibition, % at 10.7 µM | actives 0.14% (n = 360,000) | AID 652163, 2013;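 active = mean inhibition of at least 70% across replicates, with every replicate also reaching that level; inconclusive = mean inhibition reaches 70% but some replicates fall short; inactive = mean inhibition below 70%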
Target sequence (P26447 whole entry, looked up): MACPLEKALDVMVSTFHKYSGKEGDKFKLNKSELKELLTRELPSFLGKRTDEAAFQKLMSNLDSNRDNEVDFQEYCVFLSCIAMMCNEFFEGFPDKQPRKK
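Material: S100A4 monomer protein | Medium: HEPES pH 7.2 with CaCl2, KCl, NaCl, DTT, Triton | Reagent: Labelled myosin peptide probe, 5 nM | Doses: One dose per compound | Times: 5 min incubation before reading | Benchmarks: Neutral control DMSO, positive control TFP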
DENV2 CPE rescue: inhibitors of DENV2 cytopathic effect, primary screen, cell-based, plate reader, single concentration. DENV2-infected cells, cytopathic effect rescue. CPE inhibition, % at 9.99 µM. actives 1.7% (n = 350,000). AID 651640, 2012; in the data active = CPE inhibition above about 20%, passing the limit was not always enough; inconclusive = no clear call, values can overlap the other calls; tested in BHK-21 cells
Xi reactivation: activators of inactive X chromosome reactivation, primary screen, imaging, XiGFP fibroblasts, GFP high-content imaging, set 2; XiGFP mouse fibroblasts, % GFP-positive cells imaging, 3 d; cells co-treated with 5-aza-dC sensitizer; scaled so ellipticine positive control = 100%; activation, % at 7.58 µM; actives 0.055% (n = 360,000); AID 743238, 2013;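 active = mean normalized replicate activation at least 10% and every replicate at or above 10%; inconclusive = only one of the two criteria met; inactive = mean below 10% and not all replicates reach 10%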
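System: 68-5-11 XiGFP fibroblast line; Timing: 3 days compound exposure; Compound dosing: one concentration, pinned; Benchmarks: positive control ellipticine, 6 µM final; Buffer or medium: DMEM containing 5-aza-dC.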
Numbers stand for hits; . = inactive; ? = inconclusive; / = no result shown; ! = repeats disagree.

SMILES | E-sel inducer | S100A4 inh HTS | DENV2 CPE rescue | Xi reactivation
CCC(=O)Nc1cc(C(=O)OCc2ccc(C(=O)Oc3ccccc3)cc2)ccc1C | / | . | 82 | .
O=C(NCc1ccc2c(c1)OCO2)C(=O)NCC1OCCCN1S(=O)(=O)c1ccccc1 (stereo not drawn) | / | . | 41 | .
C[C@@H]1COC(=O)[C@H](Cc2ccc(F)cc2)C/C=C\C[C@@H](CC(=O)N[C@H](CO)Cc2ccccc2)C(=O)N1 | . | . | 41 | .
COc1ccc(CN2C(=O)CCC2(C)c2nnnn2C2CCCCC2)cc1 (stereo not drawn) | . | . | . | .
C[C@@H]1CN([C@@H](C)CO)C(=O)Cc2cc(NS(=O)(=O)c3cn(C)cn3)ccc2O[C@@H]1CN(C)S(=O)(=O)c1ccc(Cl)cc1 | . | . | / | .
ClC(CCN1CCN(Cc2ccccc2)CC1)c1ccccc1 (stereo not drawn) | ? | . | 31 | .
CN(C)C(=O)c1cccc(-c2ccc3c(c2)[C@@H]2[C@@H](CCN2C(=O)c2cccnc2)[C@H](CO)N3)c1 | . | / | . | .
Cc1ccsc1CN(C)Cc1nc(C2CC2)no1 | 513 | . | . | .
C[C@H](CO)N1C[C@H](C)[C@H](CN(C)Cc2ccc3c(c2)OCO3)Oc2ccc(NC(=O)c3ccncc3)cc2CC1=O | . | . | . | .
C[C@H](CO)N1C[C@H](C)[C@@H](CN(C)Cc2ccc(C(=O)O)cc2)Oc2c(NC(=O)Cc3ccccc3)cccc2C1=O | . | . | 53 | .
Cc1ccnc(OC(C(=O)O)C(OCc2ccccc2)(c2ccc(F)cc2)c2ccc(F)cc2)n1 (stereo not drawn) | . | . | . | .
CCS(=O)(=O)N1CCN(S(=O)(=O)c2ccc(Cl)s2)CC1 | . | . | / | .
C[C@H](O)C#Cc1ccc2c(c1)O[C@@H](CN(C)C(=O)C1CCCCC1)[C@@H](C)CN([C@H](C)CO)S2(=O)=O | / | . | . | .
CC(=O)c1ccc(Nc2nc(C(N)C3CCCCC3)cs2)cc1 (stereo not drawn) | . | . | . | .
Cc1ccc(S(=O)(=O)NCC(=O)OCc2cc(=O)oc3cc(C)ccc23)cc1 | / | . | . | .
CCOC(=O)C1CCN(C(=O)c2ccc(NS(=O)(=O)c3ccc(F)cc3C)cc2)CC1 | . | . | . | 25
CC(/C=N/N1CCN(c2ccccc2)CC1)=C\c1ccccc1 | / | . | . | /
COc1cccc(C(=O)NN2CC(O)=C(c3nc4ccccc4s3)C2=N)c1 | / | . | . | .
CO[C@@H]1CN(C)C(=O)c2cc(NC(=O)c3cc(C)on3)ccc2OC[C@H](C)N(C(=O)C2CC2)C[C@H]1C | . | . | 21 | .
COc1cccc(CN2CCNC(=O)C2CC(=O)NCC(C)(C)N2CCOCC2)c1OC (stereo not drawn) | . | . | . | .
COc1cccc(S(=O)(=O)N2C[C@@H](O)COC[C@H]3O[C@H](CC(=O)N4CCN(C)CC4)CC[C@@H]32)c1 | . | . | 20 | .
Nc1nc(SCC(=O)N2CCN(c3ccc(F)cc3)CC2)n[nH]1 | . | . | 40 | .
COc1ccc(S(=O)(=O)N(C)C[C@@H]2Oc3ccc(NC(=O)c4ccncc4)cc3C(=O)N([C@H](C)CO)C[C@H]2C)cc1 | 28 | . | . | .
CC(C)CC#Cc1ccc2c(c1)O[C@@H](CN(C)C(=O)c1ccccc1)[C@H](C)CN([C@@H](C)CO)S2(=O)=O | . | . | . | .
Cc1noc(C)c1NC(=O)N(C)C[C@H]1Oc2c(NC(=O)CCCCCC(=O)Nc3ccccc3N)cccc2C(=O)N([C@@H](C)CO)C[C@H]1C | . | 76.3 | . | .
SMILES | E-sel inducer | S100A4 inh HTS | DENV2 CPE rescue | Xi reactivation
C[C@@H]1CCCCO[C@@H](CN(C)C(=O)Nc2ccc(C(F)(F)F)cc2)[C@H](C)CN([C@H](C)CO)C(=O)c2cc(N(C)C)ccc2O1 | . | . | . | .
CCN1C[C@@H]2[C@@H]3C(=O)N(Cc4ccccc4)C(=O)[C@@H]3[C@](Cc3ccccc3)(C(=O)OC)N2C1=NCc1ccccc1 | . | . | . | .
COCC(=O)N1C[C@@H](C)[C@@H](OC)CN(C)C(=O)c2ccc(NC(=O)c3ccc(OC)cc3)cc2OC[C@H]1C | . | . | . | .
CC(C)c1cccc(NC(=O)C[C@H]2CC[C@H]3[C@@H](COc4ccc(NC(=O)NCc5ccccc5)cc4C(=O)N3C)O2)c1 | . | . | . | .
C[C@H](CO)N1C[C@H](C)[C@@H](CN(C)S(=O)(=O)c2cccs2)OCCCC[C@H](C)Oc2ccc(NS(=O)(=O)c3ccc(Cl)cc3)cc2C1=O | / | . | . | .
CCCS(=O)(=O)NC(=O)C1(C)CCCN(C(=O)c2ccc3snnc3c2)C1 (stereo not drawn) | . | . | . | .
CCC(=O)Nc1nnc(/C=C/c2ccc(OC)cc2)s1 | / | . | 58 | .
O=C(Nc1ccc([N+](=O)[O-])cc1)N1CCc2ccccc2C1 | / | . | 23 | .
C[C@@H]1CN([C@@H](C)CO)S(=O)(=O)c2ccc(C#C[C@@H](C)O)cc2O[C@H]1CN(C)CC1CCCC1 | . | . | 21 | .
Cc1ccccc1S(=O)(=O)N1CC[C@@H]2[C@H](CO)Nc3ccc(-c4ccc(C#N)cc4)cc3[C@@H]21 | . | . | 25 | .
O=[N+]([O-])c1ccc(/C=N/NC(=S)Nc2ccc(Cl)cc2Cl)s1 | / | . | . | 13
CC(C)N1CCN(C(=O)c2ccc([N+](=O)[O-])cc2)CC1 | . | . | . | .
COc1ccc(/C=C/C(=O)N(C)C2CCS(=O)(=O)C2)cc1OC (stereo not drawn) | . | . | . | .
CC(=O)c1ccccc1NS(C)(=O)=O | / | . | . | .
Cc1noc(C)c1S(=O)(=O)Nc1ccc2c(c1)C(=O)N([C@H](C)CO)C[C@H](C)[C@@H](CN(C)C(=O)NC(C)C)OCCCC[C@H](C)O2 | / | . | 24 | .
CCCNC(=O)N1CC2(C1)CN(C(=O)CCC)[C@@H](CO)c1[nH]c3cc(OC)ccc3c12 | . | / | 21.6 | .
CCN(C[C@H]1[C@H](c2ccccc2)[C@H](CO)N1CC1CC1)C(=O)c1ccccn1 | . | . | . | .
O=C(c1cnccn1)N1CC(=O)N2[C@H](CO)[C@@H](c3ccc(-c4ccc(F)cc4)cc3)[C@H]2C1 | . | 124.3 | . | .
C[C@H](CO)N1C[C@H](C)[C@@H](CN(C)C(=O)C2CCC2)Oc2cc(C3=CCCC3)ccc2S1(=O)=O | . | . | 32 | .
N=c1c2c3c(sc2ncn1N)CCC3 | . | . | . | .
COc1cccc(NC(=O)N2CC(=O)N3[C@H](C2)[C@H](c2ccc(C#CC4CCCC4)cc2)[C@@H]3CO)c1 | . | . | . | .
C[C@H](CO)N1C[C@H](C)[C@@H](CN(C)C(=O)Nc2ccccc2)Oc2ccc(NC(=O)Cc3ccccc3)cc2CC1=O | . | . | . | .
[N-]=[N+]=NCc1ccccc1C[C@]1(C(N)=O)N=C(c2ccc(OCCCO)cc2)O[C@H]1c1ccccc1 | / | . | 25 | /
C/C=C/c1ccc(C2[C@H]3CNC[C@@H]2N3Cc2cc(OC)cc(OC)c2)cc1 (stereo partly drawn) | . | . | . | .
COc1ccc(S(=O)(=O)N2CCC(C(N)=O)(N3CCCCC3)CC2)cc1OC | / | . | . | .
